Measurements from ChEMBL document CHEMBL2010663, “Iodine-catalyzed condensation of isatin with indoles: a facile synthesis of di(indolyl)indolin-2-ones and evaluation of their cytotoxicity” (Bioorg Med Chem Lett, 2012).
pIC50: −log10 of the molar value.

How the values were obtained:
A549 = test: Cytotoxicity against human A549 cells after 48 hrs by MTT assay; format: functional, cell-based; conditions: A549, 48 h
Procedure, shortened: (§1)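 Cells seeded at 10,000 cells/100 μl in medium with 10% serum and left 24 h in a humid 5% CO2 chamber to adhere. Compounds were then added at a range of concentrations for 48 h. MTT (5 mg/mL stock in PBS, 10 μl per well) was added for 2 h.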

SK-N-SH = test: Cytotoxicity against human SK-N-SH cells after 48 hrs by MTT assay; format: functional, cell-based; procedure, shortened: as §1
MDA-MB-231 = test: Cytotoxicity against human MDA-MB-231 cells after 48 hrs by MTT assay; format: functional, cell-based; conditions: MDA-MB-231, 48 h; procedure, shortened: as §1
MRC5 = test: Cytotoxicity against human MRC5 cells after 48 hrs by MTT assay; format: cell-based; conditions: MRC5, 48 h; procedure, shortened: as §1

Compound	pIC50 (A549)	pIC50 (SK-N-SH)	pIC50 (MDA-MB-231)	pIC50 (MRC5)
Cc1[nH]c2ccccc2c1C1(c2c(C)[nH]c3ccccc23)C(=O)Nc2ccccc21	6.04	6.01	< 4.00	< 4.00
COc1cccc2c1C(=O)c1c(O)c3c(c(O)c1C2=O)C[C@@](O)(C(=O)CO)C[C@@H]3O[C@H]1C[C@H](N)[C@H](O)[C@H](C)O1 [DOXORUBICIN]	4.82	6.01	5.09	4.83
O=C1Nc2ccccc2C1(c1c[nH]c2ccccc12)c1c[nH]c2ccccc12	5.91	6.05	< 4.00	< 4.00
COC(=O)c1ccc2[nH]cc(C3(c4c[nH]c5ccc(C(=O)OC)cc45)C(=O)Nc4ccccc43)c2c1	6.12	6.01	< 4.00	< 4.00
Cc1[nH]c2ccc([N+](=O)[O-])cc2c1C1(c2c(C)[nH]c3ccc([N+](=O)[O-])cc23)C(=O)Nc2ccccc21	6.05	6.03	4.00	< 4.00
O=C1Nc2ccccc2C1(c1c[nH]c2ccc([N+](=O)[O-])cc12)c1c[nH]c2ccc([N+](=O)[O-])cc12	5.10	6.00	5.00	< 4.00
O=C1Nc2ccc(Cl)cc2C1(c1c(-c2ccccc2)[nH]c2ccccc12)c1c(-c2ccccc2)[nH]c2ccccc12	< 4.00	< 4.00	< 4.00	< 4.00
Cn1cc(C2(c3cn(C)c4ccccc34)C(=O)Nc3ccccc32)c2ccccc21	< 4.00	5.88	< 4.00	< 4.00
O=C1Nc2ccccc2C1(c1c(-c2ccccc2)[nH]c2ccccc12)c1c(-c2ccccc2)[nH]c2ccccc12	5.05	5.02	< 4.00	< 4.00
O=C1Nc2ccc(Cl)cc2C1(c1c[nH]c2ccc(Br)cc12)c1c[nH]c2ccc(Br)cc12	< 4.00	5.98	< 4.00	< 4.00
O=C1Nc2ccccc2C1=O [ISATIN]	4.87	5.01	< 4.00	< 4.00
N#Cc1ccc2[nH]cc(C3(c4c[nH]c5ccc(C#N)cc45)C(=O)Nc4ccccc43)c2c1	6.01	6.03	4.00	< 4.00
O=C1Nc2ccccc2C1(c1c[nH]c2ccc(Br)cc12)c1c[nH]c2ccc(Br)cc12	6.02	6.03	5.00	< 4.00
COC(=O)c1ccc2[nH]cc(C3(c4c[nH]c5ccc(C(=O)OC)cc45)C(=O)Nc4ccc(Cl)cc43)c2c1	4.15	5.00	5.00	< 4.00
c1ccc2[nH]ccc2c1 [INDOLE]	< 4.00	5.75	< 4.00	4.81
O=C1Nc2ccccc2C1(c1c[nH]c2ccc(Cl)cc12)c1c[nH]c2ccc(Cl)cc12	< 4.00	5.88	5.00	< 4.00
Cc1[nH]c2ccc([N+](=O)[O-])cc2c1C1(c2c(C)[nH]c3ccc([N+](=O)[O-])cc23)C(=O)Nc2ccc(Cl)cc21	4.16	5.91	5.00	< 4.00
